What was measured:
[1] = Inhibition of CK2 assessed as residual activity at 10 uM by Cherenkov counting relative to control in presence of 5 uM ATP
Summary of the method: (§1)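 Single-point profiling at 10 µM in a panel of 78 protein kinases. Kinase activity is expressed as a percentage relative to control assays without compound.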

[2] = Inhibition of AMPK assessed as residual activity at 10 uM by Cherenkov counting relative to control in presence of 50 uM ATP; summary of the method: as §1
[3] = target: Proto-oncogene tyrosine-protein kinase Src (Homo sapiens) (UniProt P12931); test: Inhibition of Src assessed as residual activity at 10 uM by Cherenkov counting relative to control in presence of 50 uM ATP
Chain of Proto-oncogene tyrosine-protein kinase Src (Homo sapiens) (P12931 2-536 limits assumed): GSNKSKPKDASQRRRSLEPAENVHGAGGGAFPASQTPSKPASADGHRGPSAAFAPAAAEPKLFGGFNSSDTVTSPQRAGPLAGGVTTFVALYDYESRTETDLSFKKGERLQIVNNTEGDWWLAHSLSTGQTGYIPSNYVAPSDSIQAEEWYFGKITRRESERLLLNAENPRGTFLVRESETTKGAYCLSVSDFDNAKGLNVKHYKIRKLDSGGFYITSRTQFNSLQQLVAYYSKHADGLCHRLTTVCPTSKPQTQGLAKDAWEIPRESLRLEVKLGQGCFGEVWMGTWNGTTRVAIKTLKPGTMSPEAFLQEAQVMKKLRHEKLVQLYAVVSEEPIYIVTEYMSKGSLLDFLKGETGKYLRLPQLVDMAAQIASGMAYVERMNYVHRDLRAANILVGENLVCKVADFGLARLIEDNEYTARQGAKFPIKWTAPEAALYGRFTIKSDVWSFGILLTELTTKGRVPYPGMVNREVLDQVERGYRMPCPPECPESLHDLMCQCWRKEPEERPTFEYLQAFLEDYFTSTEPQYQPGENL
Summary of the method: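 Single-concentration profiling at 10 μM in a 78-kinase panel. Kinase activity is expressed as a percentage of control assays run without compound.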

[4] = target: Dual specificity mitogen-activated protein kinase kinase 1 (Homo sapiens) (UniProt Q02750); test: Inhibition of MKK1 assessed as residual activity at 10 uM by Cherenkov counting relative to control in presence of 5 uM ATP
Chain of Dual specificity mitogen-activated protein kinase kinase 1 (Homo sapiens) (Q02750 whole entry): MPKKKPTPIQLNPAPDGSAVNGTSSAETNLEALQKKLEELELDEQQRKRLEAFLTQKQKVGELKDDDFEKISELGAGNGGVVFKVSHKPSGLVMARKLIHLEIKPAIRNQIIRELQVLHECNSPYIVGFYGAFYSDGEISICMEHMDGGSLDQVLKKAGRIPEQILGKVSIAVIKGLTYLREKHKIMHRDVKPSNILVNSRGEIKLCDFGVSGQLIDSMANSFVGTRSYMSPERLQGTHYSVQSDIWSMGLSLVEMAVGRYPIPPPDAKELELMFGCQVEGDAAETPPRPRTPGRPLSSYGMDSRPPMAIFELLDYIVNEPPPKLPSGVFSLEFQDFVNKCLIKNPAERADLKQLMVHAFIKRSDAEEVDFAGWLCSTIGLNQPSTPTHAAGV

[5] = target: Serine/threonine-protein kinase Nek6 (Homo sapiens) (UniProt Q9HC98); test: Inhibition of NEK6 assessed as residual activity at 10 uM by Cherenkov counting relative to control in presence of 50 uM ATP
Chain of Serine/threonine-protein kinase Nek6 (Homo sapiens) (Q9HC98 whole entry): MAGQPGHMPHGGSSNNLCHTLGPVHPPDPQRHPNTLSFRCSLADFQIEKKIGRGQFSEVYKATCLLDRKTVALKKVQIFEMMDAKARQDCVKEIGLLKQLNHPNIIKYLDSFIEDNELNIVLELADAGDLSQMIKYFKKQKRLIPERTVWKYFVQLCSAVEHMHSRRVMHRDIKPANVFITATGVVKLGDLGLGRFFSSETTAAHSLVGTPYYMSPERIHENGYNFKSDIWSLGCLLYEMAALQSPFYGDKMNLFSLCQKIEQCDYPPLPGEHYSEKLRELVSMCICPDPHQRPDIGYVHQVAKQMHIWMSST

[6] = target: MAP kinase-interacting serine/threonine-protein kinase 2 (Homo sapiens) (UniProt Q9HBH9); test: Inhibition of MNK2 assessed as residual activity at 10 uM by Cherenkov counting relative to control in presence of 50 uM ATP
Chain of MAP kinase-interacting serine/threonine-protein kinase 2 (Homo sapiens) (Q9HBH9 whole entry, looked up): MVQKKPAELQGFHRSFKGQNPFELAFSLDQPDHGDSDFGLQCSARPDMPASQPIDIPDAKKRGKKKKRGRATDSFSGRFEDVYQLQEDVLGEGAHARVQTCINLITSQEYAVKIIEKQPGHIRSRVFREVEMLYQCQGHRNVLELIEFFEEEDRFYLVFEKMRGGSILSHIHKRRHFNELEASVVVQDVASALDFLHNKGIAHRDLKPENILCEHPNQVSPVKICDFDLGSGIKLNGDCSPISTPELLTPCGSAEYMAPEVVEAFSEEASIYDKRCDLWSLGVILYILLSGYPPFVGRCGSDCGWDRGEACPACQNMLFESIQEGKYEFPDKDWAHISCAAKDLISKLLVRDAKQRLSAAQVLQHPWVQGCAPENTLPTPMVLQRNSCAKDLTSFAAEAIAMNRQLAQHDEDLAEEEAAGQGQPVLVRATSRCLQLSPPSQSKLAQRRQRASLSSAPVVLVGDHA

[7] = target: T1, Dual specificity tyrosine-phosphorylation-regulated kinase 2 (Homo sapiens) (UniProt Q92630); test: Inhibition of DYRK2 assessed as residual activity at 10 uM by Cherenkov counting relative to control in presence of 50 uM ATP; summary of the method: as §1
T1 sequence (whole entry): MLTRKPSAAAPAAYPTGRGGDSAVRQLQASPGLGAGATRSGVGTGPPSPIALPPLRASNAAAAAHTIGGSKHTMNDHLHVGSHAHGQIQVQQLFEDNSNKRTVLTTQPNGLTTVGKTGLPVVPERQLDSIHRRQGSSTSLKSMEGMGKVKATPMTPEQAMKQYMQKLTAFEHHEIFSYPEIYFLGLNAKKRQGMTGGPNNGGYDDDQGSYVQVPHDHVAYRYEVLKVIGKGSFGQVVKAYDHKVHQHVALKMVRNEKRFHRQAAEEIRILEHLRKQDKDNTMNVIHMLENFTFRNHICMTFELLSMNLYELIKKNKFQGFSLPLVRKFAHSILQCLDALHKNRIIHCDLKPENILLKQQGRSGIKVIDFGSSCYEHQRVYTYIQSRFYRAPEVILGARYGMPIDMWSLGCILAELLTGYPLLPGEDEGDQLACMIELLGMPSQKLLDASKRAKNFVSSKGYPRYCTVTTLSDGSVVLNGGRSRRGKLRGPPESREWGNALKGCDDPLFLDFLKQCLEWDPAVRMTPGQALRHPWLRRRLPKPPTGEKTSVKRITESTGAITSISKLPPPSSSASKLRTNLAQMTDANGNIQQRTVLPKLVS

[8] = target: Protein kinase C alpha type (Homo sapiens) (UniProt P17252); test: Inhibition of PKCalpha assessed as residual activity at 0.1 uM by Cherenkov counting relative to control in presence of 20 uM ATP
Summary of the method: (§2)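 Single-concentration screen at 0.1 μM in a 76-kinase panel. ATP for each kinase was set near its Km for ATP. Residual activity is given as a percentage of control assays without compound, mean of n = 3 ± SD.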

[9] = target: Mitogen-activated protein kinase 15 (Homo sapiens) (UniProt Q8TD08); test: Inhibition of ERK8 assessed as residual activity at 0.1 uM by Cherenkov counting relative to control in presence of 5 uM ATP
Chain of Mitogen-activated protein kinase 15 (Homo sapiens) (Q8TD08 whole entry): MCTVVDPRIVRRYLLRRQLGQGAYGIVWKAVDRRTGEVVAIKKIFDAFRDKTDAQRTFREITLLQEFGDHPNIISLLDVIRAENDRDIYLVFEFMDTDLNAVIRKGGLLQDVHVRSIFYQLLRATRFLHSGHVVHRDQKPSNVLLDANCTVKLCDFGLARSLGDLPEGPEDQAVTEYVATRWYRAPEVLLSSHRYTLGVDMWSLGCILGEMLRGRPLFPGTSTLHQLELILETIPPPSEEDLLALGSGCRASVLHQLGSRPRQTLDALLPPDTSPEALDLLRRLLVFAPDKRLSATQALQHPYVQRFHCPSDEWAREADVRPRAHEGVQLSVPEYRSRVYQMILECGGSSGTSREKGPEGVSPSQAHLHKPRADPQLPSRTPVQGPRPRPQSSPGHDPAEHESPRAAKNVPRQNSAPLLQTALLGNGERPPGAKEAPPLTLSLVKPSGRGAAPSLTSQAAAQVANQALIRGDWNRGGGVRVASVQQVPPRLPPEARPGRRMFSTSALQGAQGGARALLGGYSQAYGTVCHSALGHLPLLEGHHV
Summary of the method: (§3)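 Single-concentration screen at 0.1 µM across a panel of 76 protein kinases. Each kinase was run at an ATP concentration approximating its ATP Km. Results are % mean residual activity versus control assays without compound (n = 3 ± SD).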

[10] = target: Mitogen-activated protein kinase 1 (Homo sapiens) (UniProt P28482); test: Inhibition of ERK2 assessed as residual activity at 0.1 uM by Cherenkov counting relative to control; summary of the method: as §3
Chain of Mitogen-activated protein kinase 1 (Homo sapiens) (P28482 whole entry): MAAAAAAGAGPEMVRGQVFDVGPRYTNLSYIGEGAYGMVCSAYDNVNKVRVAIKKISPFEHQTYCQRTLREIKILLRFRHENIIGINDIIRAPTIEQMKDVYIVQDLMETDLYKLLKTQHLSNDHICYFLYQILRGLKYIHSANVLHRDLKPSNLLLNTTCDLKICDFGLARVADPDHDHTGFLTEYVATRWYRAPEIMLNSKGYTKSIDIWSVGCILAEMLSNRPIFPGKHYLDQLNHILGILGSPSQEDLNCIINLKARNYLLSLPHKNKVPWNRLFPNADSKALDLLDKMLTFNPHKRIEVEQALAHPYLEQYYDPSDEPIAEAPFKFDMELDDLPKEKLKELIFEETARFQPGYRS

[11] = target: Insulin-like growth factor 1 receptor (Homo sapiens) (UniProt P08069); test: Inhibition of IGF1R assessed as residual activity at 0.1 uM by Cherenkov counting relative to control in presence of 5 uM ATP; summary of the method: as §3
Chain of Insulin-like growth factor 1 receptor (Homo sapiens) (P08069 31-736 limits assumed): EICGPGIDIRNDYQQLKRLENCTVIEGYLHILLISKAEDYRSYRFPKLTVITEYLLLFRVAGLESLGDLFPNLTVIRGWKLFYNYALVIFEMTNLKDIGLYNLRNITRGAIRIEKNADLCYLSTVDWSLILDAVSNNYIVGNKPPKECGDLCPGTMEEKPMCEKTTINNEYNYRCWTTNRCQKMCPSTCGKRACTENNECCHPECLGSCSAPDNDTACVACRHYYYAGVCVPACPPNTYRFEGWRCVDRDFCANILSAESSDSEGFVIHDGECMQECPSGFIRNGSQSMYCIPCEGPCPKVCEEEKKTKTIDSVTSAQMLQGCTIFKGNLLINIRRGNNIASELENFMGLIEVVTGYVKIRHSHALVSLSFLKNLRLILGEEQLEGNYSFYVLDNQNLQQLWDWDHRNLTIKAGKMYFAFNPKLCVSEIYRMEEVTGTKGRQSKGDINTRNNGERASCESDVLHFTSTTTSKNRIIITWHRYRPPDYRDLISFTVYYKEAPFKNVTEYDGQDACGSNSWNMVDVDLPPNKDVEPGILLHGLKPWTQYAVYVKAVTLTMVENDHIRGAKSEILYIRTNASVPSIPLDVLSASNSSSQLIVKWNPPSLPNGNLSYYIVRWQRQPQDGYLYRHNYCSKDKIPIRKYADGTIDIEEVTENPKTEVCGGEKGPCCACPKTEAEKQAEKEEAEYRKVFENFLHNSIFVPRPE
Chain of Insulin-like growth factor 1 receptor (Homo sapiens) (P08069 741-1367 limits assumed): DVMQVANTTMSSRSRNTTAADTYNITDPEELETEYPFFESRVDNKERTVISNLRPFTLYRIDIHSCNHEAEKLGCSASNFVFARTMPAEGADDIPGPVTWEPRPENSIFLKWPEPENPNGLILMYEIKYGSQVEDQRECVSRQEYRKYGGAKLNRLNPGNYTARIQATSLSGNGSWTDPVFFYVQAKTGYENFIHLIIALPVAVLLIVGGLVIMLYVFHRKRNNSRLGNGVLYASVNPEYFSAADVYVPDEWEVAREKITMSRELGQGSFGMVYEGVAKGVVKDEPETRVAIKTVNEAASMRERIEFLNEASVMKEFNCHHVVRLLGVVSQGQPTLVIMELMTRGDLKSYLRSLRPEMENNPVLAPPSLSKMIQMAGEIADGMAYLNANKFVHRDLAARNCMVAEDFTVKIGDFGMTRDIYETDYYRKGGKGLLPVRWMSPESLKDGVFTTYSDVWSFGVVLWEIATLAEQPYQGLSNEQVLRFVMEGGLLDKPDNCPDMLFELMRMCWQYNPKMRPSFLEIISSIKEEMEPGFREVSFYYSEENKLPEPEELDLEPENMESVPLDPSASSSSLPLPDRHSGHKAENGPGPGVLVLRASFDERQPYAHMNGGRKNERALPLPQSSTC

[12] = target: Ribosomal protein S6 kinase alpha-1 (Homo sapiens) (UniProt Q15418); test: Inhibition of RSK1 assessed as residual activity at 0.1 uM by Cherenkov counting relative to control; summary of the method: as §2
[13] = target: T2, Eukaryotic elongation factor 2 kinase (Homo sapiens) (UniProt O00418); test: Inhibition of EF2K assessed as residual activity at 0.1 uM by Cherenkov counting relative to control in presence of 5 uM ATP; summary of the method: as §3
T2 sequence (whole entry): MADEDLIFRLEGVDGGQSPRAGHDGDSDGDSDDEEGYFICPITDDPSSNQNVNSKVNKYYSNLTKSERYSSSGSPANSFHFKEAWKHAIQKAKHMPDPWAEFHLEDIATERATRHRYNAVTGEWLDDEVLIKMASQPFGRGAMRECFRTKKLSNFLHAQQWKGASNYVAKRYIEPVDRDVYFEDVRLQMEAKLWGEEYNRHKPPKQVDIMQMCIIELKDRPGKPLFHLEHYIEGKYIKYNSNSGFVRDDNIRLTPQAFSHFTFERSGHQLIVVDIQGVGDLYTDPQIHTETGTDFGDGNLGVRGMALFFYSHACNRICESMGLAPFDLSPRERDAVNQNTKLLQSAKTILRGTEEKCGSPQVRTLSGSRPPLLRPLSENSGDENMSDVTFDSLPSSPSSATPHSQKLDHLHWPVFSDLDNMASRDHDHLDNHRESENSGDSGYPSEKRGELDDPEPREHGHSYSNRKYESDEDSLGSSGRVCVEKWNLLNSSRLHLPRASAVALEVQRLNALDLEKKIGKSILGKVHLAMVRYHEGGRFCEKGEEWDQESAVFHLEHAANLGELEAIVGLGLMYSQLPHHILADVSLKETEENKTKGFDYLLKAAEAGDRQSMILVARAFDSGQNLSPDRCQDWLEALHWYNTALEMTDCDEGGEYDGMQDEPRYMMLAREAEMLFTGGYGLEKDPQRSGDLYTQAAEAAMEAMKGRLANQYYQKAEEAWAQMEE

[14] = target: Mitogen-activated protein kinase 12 (Homo sapiens) (UniProt P53778); test: Inhibition of p38-gamma assessed as residual activity at 0.1 uM by Cherenkov counting relative to control; summary of the method: as §2
Chain of Mitogen-activated protein kinase 12 (Homo sapiens) (P53778 whole entry): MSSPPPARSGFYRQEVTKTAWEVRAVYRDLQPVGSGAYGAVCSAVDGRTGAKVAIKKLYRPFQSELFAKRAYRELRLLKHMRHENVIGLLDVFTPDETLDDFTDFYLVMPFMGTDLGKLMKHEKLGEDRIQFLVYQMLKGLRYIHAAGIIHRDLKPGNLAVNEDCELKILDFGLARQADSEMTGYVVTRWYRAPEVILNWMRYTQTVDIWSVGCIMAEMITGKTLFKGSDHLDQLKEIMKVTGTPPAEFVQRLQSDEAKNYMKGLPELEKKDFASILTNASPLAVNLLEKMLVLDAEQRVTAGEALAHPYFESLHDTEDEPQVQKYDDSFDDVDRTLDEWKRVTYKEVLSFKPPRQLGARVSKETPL

[15] = target: Glycogen synthase kinase-3 beta (Homo sapiens) (UniProt P49841); test: Inhibition of GSK3-beta assessed as residual activity at 0.1 uM by Cherenkov counting relative to control in presence of 5 uM ATP; summary of the method: as §3

Structure (SMILES) | Activity [1] | Activity [2] | Activity [3] | Activity [4] | Activity [5] | Activity [6] | Activity [7] | Activity [8] | Activity [9] | Activity [10] | Activity [11] | Activity [12] | Activity [13] | Activity [14] | Activity [15]
CC(C)c1onc(-c2ccc(F)cc2)c1-c1ccncc1 | 96% | 88% | 72% | 76% | 112% | 110% | 101% | – | – | – | – | – | – | – | –
COc1ccc(/C=C/C(=O)Nc2cc(-c3[nH]c([S+](C)[O-])nc3-c3ccc(F)cc3)ccn2)c(OC)c1 (stereo not given) | – | – | – | – | – | – | – | 103% | 88% | 93% | 107% | 80% | 102% | 97% | 101%
COc1ccc(/C=C/C(=O)Nc2cc(-c3[nH]c(SC)nc3-c3ccc(F)cc3)ccn2)c(OC)c1 | – | – | – | – | – | – | – | 110% | 83% | 91% | 87% | 78% | 100% | 84% | 81%
CC(C)c1noc(-c2ccc(F)cc2)c1-c1ccncc1 | 95% | 73% | 90% | 88% | 108% | 101% | 104% | – | – | – | – | – | – | – | –

Source: ChEMBL document CHEMBL1155278, “3,4-Diaryl-isoxazoles and -imidazoles as potent dual inhibitors of p38alpha mitogen activated protein kinase and casein kinase 1delta” (J Med Chem, 2009)
